# ChEMBL document CHEMBL4513216, “Probing the Open Global Health Chemical Diversity Library for Multistage-Active Starting Points for Next-Generation Antimalarials” (ACS Infect Dis, 2020)
# Experiment: Toxicity liver stage against HepG2, at 10uM
# Format: cell-based
# Set-up: test concentration 10 uM, cell line HepG2-A16-CD81EGFP
# Details: human, HepG2-A16-CD81EGFP cells; read-out: INHIBITION
# Procedure, shortened: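 Uninfected HepG2-A16-CD81EGFP cells, 3 × 10^3 per well, 1536-well, plated on prespotted compound at 10 μM final, parasite-free screening media added to match infected plates; puromycin 10 μM positive, DMSO 0.5% negative; run in parallel with 48 h PbLuc assay at 37 °C, 5% CO2; viability by CellTiter-Glo luminescence, normalized to controls.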
row,Compound,cytotoxicity at 10 µM
1,CCCn1cc(C(=O)N2CCCC(c3nccn3CCOC)C2)c(C)n1 (stereo unspecified),0.00455%
2,CN1CCCC[C@@H]2[C@H]1[C@@H](c1ccccc1)CCN2S(=O)(=O)N1CCCC1,-1.03%
3,CN(CCc1nc2cc(Cl)ccc2[nH]1)C(=O)c1ncn[nH]1,-53.7%
4,COCC1CN(C(=O)CC2Cc3ccccc3C2)Cc2c1cnn2C (stereo unspecified),-75.4%
5,O=c1[nH]cnc2[nH]c(N3CCNCC3)nc12,-4.31%
6,COc1cc(C(=O)N(C)C(C)Cc2cc(C)ccn2)ccn1 (stereo unspecified),-9.57%
7,O=C(c1cn2cc(Cl)ccc2n1)N1CCC(CCn2cccn2)CC1,-10.2%
8,O=C(CCn1ncc2c(Cl)cccc21)NCCCO,7.63%
9,COCCCNc1ncnc2c1CCN(C(=O)CC1C=CCC1)CC2 (stereo unspecified),5.97%
10,CCOc1ccccc1-c1cc(N)[nH]n1,5.75%
11,Cc1nn2cnnc2c(C)c1CCC(=O)Nc1nnc(C(C)C)s1,-3.25%
12,COc1cc(C2CC(=O)Nc3c2c(=O)[nH]n3C2CCCCC2)ccc1O (stereo unspecified),-0.607%
13,Cc1n[nH]cc1CNCC(O)c1ccc(F)c(F)c1 (stereo unspecified),6.8%
14,COc1ncnc2c1CCN(C(=O)Cc1cccc(F)c1)CC2,3.88%
15,CS(=O)(=O)N[C@H]1COC[C@@H]2CN(Cc3ccco3)C[C@@H]21,9.12%
16,C[C@@H]1C[C@H]2CN(S(=O)(=O)c3ccc(F)cc3)C[C@H]2O1,3.26%
17,Cc1c(C(=O)N2CCN(c3ncccn3)CC2)n(C)c2ccc(Cl)cc12,3.99%
18,COC(=O)c1cccc(OCCn2nc(-c3cccs3)oc2=O)c1,-6.56%
19,CNC(=O)c1cn[nH]c1C1CCCN1c1nc(C)cc(C)n1 (stereo unspecified),2.81%
20,Cc1cn2c(n1)CCC(NC(=O)c1nc(C)ncc1Cl)C2 (stereo unspecified),-3.13%
21,Cc1cnc(N2C[C@@H]3[C@@H](C2)OCC(=O)N3CC2CC2)nc1,-0.357%

row,Compound,cytotoxicity at 10 µM
1,Cn1ccnc1-c1nccn1C[C@@H]1CCCN2CCCC[C@H]12,2.68%
2,CCc1nn(-c2cc(Oc3cc(C)ccc3C)nc(C)n2)c(N)c1C#N,58.4%
3,O=C1C(n2nnc(-c3ccsc3)n2)CCN1CC(F)(F)F (stereo unspecified),0.519%
4,O=C(NCCN1CCCCC1)c1nc(-c2ccc3cc[nH]c3c2)no1,-8.54%
5,CN(CC(O)CO)C(=O)c1coc(COc2cccc(F)c2)n1 (stereo unspecified),-149%
6,COc1cccc(C2CCCN2C(=O)c2cc3c([nH]c2=O)CCC3)c1 (stereo unspecified),-12%
7,c1ccc(Oc2nccnc2C2CCN(C3CCOCC3)CC2)cc1,4.38%
8,COc1ccc(C(=O)Nc2nncs2)cn1,-11.9%
9,O=C1C[C@H]2[C@@H](CCN2C(=O)c2ccc[nH]2)N1CCN1CCCC1,-4.28%
10,CC(c1ccccc1Cl)N1CCN(C(=O)c2ccc(=O)[nH]c2)CC1 (stereo unspecified),-7.85%
11,Cc1cc(C)c(CNC(=O)C2CCCN(c3cnccn3)C2)c(=O)[nH]1 (stereo unspecified),-13.7%
12,Cc1nc(CN2CCCN(C(=O)c3cccn3C)CC2)cs1,-2.06%
13,CCN(CC)[C@@H]1CN(C(=O)c2ccc(C#N)cc2)[C@@H]2CCCO[C@H]12,-151%
14,Cc1cc(C)cc(C2(C(=O)NC(C)Cn3ccnc3)CC2)c1 (stereo unspecified),-8.26%
15,O=C(N[C@@H]1CNCCC[C@H]1O)c1ccc(OCCN2CCOCC2)cc1,3.11%
16,Cn1cc(Cl)c(C(=O)N2CCc3nc4sccc4c(=O)n3CC2)n1,-3.04%
17,O=C(c1cccc(-c2ccc(F)cc2)c1)N1CCC2(CC1)[C@H](O)C[C@@H]2O,2.37%
18,CC(Cn1cccn1)NC(=O)Nc1ccc(N(C)C)nc1 (stereo unspecified),14.4%
19,NC(=O)NC(CC(=O)NCCc1cccc(F)c1)c1cccs1 (stereo unspecified),1.55%
20,CC(C)N1CCC(CC(=O)NCCc2cc(O)ncn2)CC1,6.36%
21,CCn1c(C)nnc1CN(C)C1CCN(CCCOC)C1 (stereo unspecified),4.19%

row,Compound,cytotoxicity at 10 µM
1,O=C(NCc1nnc2n1CCCCC2)N(CC1CCOC1)C1CC1 (stereo unspecified),5.63%
2,CCCc1nnc(NC(=O)Cc2c(C)nc(C)[nH]c2=O)s1,-10.7%
3,Cn1cc(NC(=O)N2CCCC2c2cccnc2)ccc1=O (stereo unspecified),-3.73%
4,O=C(CCn1cc(Cl)cn1)Nc1ncccn1,-5.32%
5,Cc1noc(-c2ccnc(Oc3ccccc3CN3CCCCC3)c2)n1,-1.76%
6,O=C(O)C1(Cc2cc(-c3cccc(F)c3)no2)CCOCC1,-4.97%
7,Cc1ccc(CN2CC(C(=O)N3CCCC3)C3(CCOCC3)C2)s1 (stereo unspecified),-0.152%
8,Cc1cc(CN(C)C2CCCN(c3cccnn3)C2)on1 (stereo unspecified),16%
9,Cc1ccccc1OC1CCN(C(=O)CNC(=O)N(C)C)CC1,9.83%
10,CSCCC1CC(=O)Nc2cc(O)c(C)cc21 (stereo unspecified),1.97%
11,CN1CCCC2(CCN(Cc3cncn3C3CCCCC3)C2)C1=O (stereo unspecified),-5.96%
12,OCc1cn(CC2CCN(C3CCSC3)CC2)nn1 (stereo unspecified),0.55%
13,COc1ncc(CN(C)C(C)c2cccnc2)cn1 (stereo unspecified),13%
14,CCOc1ncccc1NC(=O)N1CCN(Cc2ccncc2)CC1,-2.54%
15,Cc1cc(O)c(OCC(=O)/N=c2\[nH]c(C)c(C)s2)cn1,8.6%
16,COCCNC(=O)[C@H]1CN(c2ncccn2)C[C@H]2OCC[C@@H]12,-80.7%
17,COc1ccc(-c2nc(CN3CCN(CCO)CC3)co2)cc1,-0.0868%
18,Cc1cnn(C2CCCN(C(=O)c3sccc3-n3cnnn3)C2)c1 (stereo unspecified),-8.72%
19,COC1CCN(c2ccc(F)cc2CN(C)CC(N)=O)CC1,-6.91%
20,CN1CCN(c2ccccc2CNC(=O)CSC(F)(F)F)CC1,8.27%
21,COCCc1noc(CN(C)c2nc(C)cc(C)n2)n1,0.801%

row,Compound,cytotoxicity at 10 µM
1,Cc1noc(C)c1CN1CCN(CCN(C)C)c2ncccc2C1,7.83%
2,COc1ccccc1C(=O)NC(C)CC(=O)O (stereo unspecified),-2.43%
3,Clc1cc(NCc2ccncc2)nc2[nH]ccc12,6.58%
4,CN1CCC/C1=N\S(=O)(=O)c1ccc(NC(=O)c2cccs2)cc1,-3.34%
5,CCn1ccnc1CN(C)Cc1nc(Cc2ccccc2Cl)no1,-1.99%
6,Nc1cc(N2CCC(c3cc(Cc4ccccc4)n[nH]3)CC2)ccn1,24.6%
7,CN1CCCN(C[C@@H]2CN(C(=O)CC3CCC3)C[C@@H]2CO)CC1,-9.11%
8,CN1CCCC(N2CCN(c3cc(C(F)(F)F)ccn3)CC2)C1 (stereo unspecified),5.12%
9,CN1CC(C(=O)NC2(c3cccc(F)c3)CCOCC2)CC1=O (stereo unspecified),15.6%
10,Cc1cccc(CNCc2c(C)nn(C)c2N2CCOCC2)n1,-10.9%
11,COc1ccc(CC2(CO)CCN(c3cc(C(N)=O)ccn3)CC2)cc1,-2.41%
12,Cc1ccc(S(=O)(=O)NC(=O)CCC2CCCO2)cc1 (stereo unspecified),-15.7%
13,O=S1(=O)C[C@@H]2[C@H](C1)N(Cc1ncc[nH]1)CCN2Cc1cccnc1,0.875%
14,CCC(NC1CSCCSC1)c1ccc(S(C)(=O)=O)cc1 (stereo unspecified),-8.06%
15,CCN(CC)CCNC(=O)c1cc(OC)c2ccoc2c1,-0.971%
16,c1ccc(CN2CCOCC3(CCN(C4CCOCC4)C3)C2)cc1 (stereo unspecified),3.01%
17,CC(C)Oc1cc(N2CCC3(CC2)[C@H](O)C[C@@H]3O)nc(N)n1,-0.335%
18,Cc1nccn1CC1CCCN1S(=O)(=O)Cc1ccccc1 (stereo unspecified),-18%
